Assay results taken from ChEMBL document CHEMBL3526002, “Tissue distribution and identification of radioactivity components at elimination phase after oral administration of [¹⁴C]CS-1036, an α-amylase inhibitor, to rats” (Drug Metab Dispos, 2013).

Legend:
Conditions in all cases: in vivo
Pancreas [1] = experiment: Drug uptake in albino F344/DuCrlCrlj rat pancreas assessed as ng equivalent of CS-1036 at 5 mg/kg, po after 8 hrs by liquid scintillation counting; type: ADME, organism-based; design: dose 5 mg/kg, dosed compound name [14C]CS-1036, route oral
Zone of skin [2] = experiment: Drug uptake in albino F344/DuCrlCrlj rat skin at 5 mg/kg, po after 72 hrs by liquid scintillation counting; type: ADME, organism-based; design: dose 5 mg/kg, dosed compound name [14C]CS-1036, route oral
[3] = Drug uptake in albino F344/DuCrlCrlj rat trachea assessed as ng equivalent of CS-1036 at 5 mg/kg, po after 1 hr by liquid scintillation counting; type: ADME, organism-based; design: dose 5 mg/kg, dosed compound name [14C]CS-1036, route oral
[4] = Drug uptake in albino F344/DuCrlCrlj rat fat at 5 mg/kg, po after 168 hrs by liquid scintillation counting; type: ADME, organism-based, Adipose tissue; design: dose 5 mg/kg, dosed compound name [14C]CS-1036, route oral
In short: (§1)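 Male F344/DuCrlCrlj rats (bought at 7 weeks, acclimatized 5–6 days; 159–167 g; n = 3 per time point) received a single oral dose of [14C]CS-1036 at 5 mg/kg. White adipose tissue was collected after abdominal aortic bleeding at 1, 4, 8, 24, 72, 168 or 336 h. Samples were counted by LSC with external-standard efficiency correction. Results were converted to ng equivalents per g from specific activity and sample weight.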

Liver [5] = experiment: Drug uptake in albino F344/DuCrlCrlj rat liver assessed as ng equivalent of CS-1036 at 5 mg/kg, po after 1 hr by liquid scintillation counting; type: ADME, organism-based; design: dose 5 mg/kg, dosed compound name [14C]CS-1036, route oral
Pancreas [6] = experiment: Drug uptake in albino F344/DuCrlCrlj rat pancreas at 5 mg/kg, po after 336 hrs by liquid scintillation counting; type: ADME, organism-based; design: dose 5 mg/kg, dosed compound name [14C]CS-1036, route oral
Harderian gland [7] = experiment: Drug uptake in albino F344/DuCrlCrlj rat harderian gland assessed as ng equivalent of CS-1036 at 5 mg/kg, po after 24 hrs by liquid scintillation counting; type: ADME, organism-based; design: dose 5 mg/kg, dosed compound name [14C]CS-1036, route oral
[8] = Drug uptake in albino F344/DuCrlCrlj rat fat assessed as ng equivalent of CS-1036 at 5 mg/kg, po after 168 hrs by liquid scintillation counting; type: ADME, organism-based, Adipose tissue; design: dose 5 mg/kg, dosed compound name [14C]CS-1036, route oral; in short: as §1
Liver [9] = experiment: Drug uptake in albino F344/DuCrlCrlj rat liver assessed as ng equivalent of CS-1036 at 5 mg/kg, po after 4 hrs by liquid scintillation counting; type: ADME, organism-based; design: dose 5 mg/kg, dosed compound name [14C]CS-1036, route oral
[10] = Drug uptake in albino F344/DuCrlCrlj rat thyroid gland assessed as ng equivalent of CS-1036 at 5 mg/kg, po after 1 hr by liquid scintillation counting; type: ADME, organism-based; design: dose 5 mg/kg, dosed compound name [14C]CS-1036, route oral
Zone of skin [11] = experiment: Drug uptake in albino F344/DuCrlCrlj rat skin at 5 mg/kg, po after 24 hrs by liquid scintillation counting; type: ADME, organism-based; design: dose 5 mg/kg, dosed compound name [14C]CS-1036, route oral
Stomach [12] = experiment: Drug uptake in albino F344/DuCrlCrlj rat stomach assessed as ng equivalent of CS-1036 at 5 mg/kg, po after 336 hrs by liquid scintillation counting; type: ADME, organism-based; design: dose 5 mg/kg, dosed compound name [14C]CS-1036, route oral
Liver [13] = experiment: Drug uptake in albino F344/DuCrlCrlj rat liver at 5 mg/kg, po after 4 hrs by liquid scintillation counting; type: ADME, organism-based; design: dose 5 mg/kg, dosed compound name [14C]CS-1036, route oral
[14] = Drug uptake in albino F344/DuCrlCrlj rat skeletal muscle at 5 mg/kg, po after 8 hrs by liquid scintillation counting; type: ADME, organism-based, Muscle tissue; design: dose 5 mg/kg, dosed compound name [14C]CS-1036, route oral
Large intestine = experiment: Drug uptake in albino F344/DuCrlCrlj rat large intestine at 5 mg/kg, po after 72 hrs by liquid scintillation counting; type: ADME, organism-based; design: dose 5 mg/kg, dosed compound name [14C]CS-1036, route oral
Small intestine [15] = experiment: Drug uptake in albino F344/DuCrlCrlj rat small intestine assessed as ng equivalent of CS-1036 at 5 mg/kg, po after 8 hrs by liquid scintillation counting; type: ADME, organism-based; design: dose 5 mg/kg, dosed compound name [14C]CS-1036, route oral
Pancreas [16] = experiment: Drug uptake in albino F344/DuCrlCrlj rat pancreas assessed as ng equivalent of CS-1036 at 5 mg/kg, po after 72 hrs by liquid scintillation counting; type: ADME, organism-based; design: dose 5 mg/kg, dosed compound name [14C]CS-1036, route oral
Plasma [17] = experiment: Drug uptake in albino F344/DuCrlCrlj rat plasma at 5 mg/kg, po after 72 hrs by liquid scintillation counting; type: ADME, organism-based; design: dose 5 mg/kg, dosed compound name [14C]CS-1036, route oral
Liver [18] = experiment: Drug uptake in albino F344/DuCrlCrlj rat liver assessed as ng equivalent of CS-1036 at 5 mg/kg, po after 336 hrs by liquid scintillation counting; type: ADME, organism-based; design: dose 5 mg/kg, dosed compound name [14C]CS-1036, route oral
[19] = Drug uptake in albino F344/DuCrlCrlj rat mandibular gland at 5 mg/kg, po after 24 hrs by liquid scintillation counting; type: ADME, organism-based; design: dose 5 mg/kg, dosed compound name [14C]CS-1036, route oral
[20] = Drug uptake in albino F344/DuCrlCrlj rat brown fat assessed as ng equivalent of CS-1036 at 5 mg/kg, po after 72 hrs by liquid scintillation counting; type: ADME, organism-based, Brown adipose tissue; design: dose 5 mg/kg, dosed compound name [14C]CS-1036, route oral
[21] = Drug uptake in albino F344/DuCrlCrlj rat skeletal muscle assessed as ng equivalent of CS-1036 at 5 mg/kg, po after 8 hrs by liquid scintillation counting; type: ADME, organism-based, Muscle tissue; design: dose 5 mg/kg, dosed compound name [14C]CS-1036, route oral
Kidney [22] = experiment: Drug uptake in albino F344/DuCrlCrlj rat kidney assessed as ng equivalent of CS-1036 at 5 mg/kg, po after 72 hrs by liquid scintillation counting; type: ADME, organism-based; design: dose 5 mg/kg, dosed compound name [14C]CS-1036, route oral
Zone of skin [23] = experiment: Drug uptake in albino F344/DuCrlCrlj rat skin at 5 mg/kg, po after 8 hrs by liquid scintillation counting; type: ADME, organism-based; design: dose 5 mg/kg, dosed compound name [14C]CS-1036, route oral
Stomach [24] = experiment: Drug uptake in albino F344/DuCrlCrlj rat stomach at 5 mg/kg, po after 24 hrs by liquid scintillation counting; type: ADME, organism-based; design: dose 5 mg/kg, dosed compound name [14C]CS-1036, route oral
[25] = Drug uptake in albino F344/DuCrlCrlj rat urinary bladder at 5 mg/kg, po after 336 hrs by liquid scintillation counting; type: ADME, organism-based; design: dose 5 mg/kg, dosed compound name [14C]CS-1036, route oral
Lung = experiment: Drug uptake in albino F344/DuCrlCrlj rat lung assessed as ng equivalent of CS-1036 at 5 mg/kg, po after 1 hr by liquid scintillation counting; type: ADME, organism-based; design: dose 5 mg/kg, dosed compound name [14C]CS-1036, route oral
Spleen = experiment: Drug uptake in albino F344/DuCrlCrlj rat spleen at 5 mg/kg, po after 72 hrs by liquid scintillation counting; type: ADME, organism-based; design: dose 5 mg/kg, dosed compound name [14C]CS-1036, route oral
Plasma [26] = experiment: Drug metabolism in albino F344/DuCrlCrlj rat plasma assessed as (2R,3R,4R)-2-(hydroxymethyl)pyrrolidine-3,4-diol formation at 10 mg/kg, po after 8 to 72 hrs by liquid scintillation counting; type: ADME, organism-based; design: dose 10 mg/kg, dosed compound name [14C]CS-1036, route oral
Kidney [27] = experiment: Drug uptake in albino F344/DuCrlCrlj rat kidney assessed as ng equivalent of CS-1036 at 5 mg/kg, po after 4 hrs by liquid scintillation counting; type: ADME, organism-based; design: dose 5 mg/kg, dosed compound name [14C]CS-1036, route oral
Small intestine [28] = experiment: Drug uptake in albino F344/DuCrlCrlj rat small intestine assessed as ng equivalent of CS-1036 at 5 mg/kg, po after 168 hrs by liquid scintillation counting; type: ADME, organism-based; design: dose 5 mg/kg, dosed compound name [14C]CS-1036, route oral
Cerebellum = experiment: Drug uptake in albino F344/DuCrlCrlj rat cerebellum assessed as ng equivalent of CS-1036 at 5 mg/kg, po after 4 hrs by liquid scintillation counting; type: ADME, organism-based; design: dose 5 mg/kg, dosed compound name [14C]CS-1036, route oral
Harderian gland [29] = experiment: Drug uptake in albino F344/DuCrlCrlj rat harderian gland assessed as ng equivalent of CS-1036 at 5 mg/kg, po after 4 hrs by liquid scintillation counting; type: ADME, organism-based; design: dose 5 mg/kg, dosed compound name [14C]CS-1036, route oral
Thymus = experiment: Drug uptake in albino F344/DuCrlCrlj rat thymus at 5 mg/kg, po after 1 hr by liquid scintillation counting; type: ADME, organism-based; design: dose 5 mg/kg, dosed compound name [14C]CS-1036, route oral
[30] = Drug uptake in albino F344/DuCrlCrlj rat mandibular gland at 5 mg/kg, po after 336 hrs by liquid scintillation counting; type: ADME, organism-based; design: dose 5 mg/kg, dosed compound name [14C]CS-1036, route oral
Kidney [31] = experiment: Drug uptake in albino F344/DuCrlCrlj rat kidney assessed as ng equivalent of CS-1036 at 5 mg/kg, po after 336 hrs by liquid scintillation counting; type: ADME, organism-based; design: dose 5 mg/kg, dosed compound name [14C]CS-1036, route oral

Radiolabel recovery (Pancreas [1]): 71 ngequiv/g | Radiolabel recovery (Zone of skin [2]): 91.5 ngequiv/g | Radiolabel recovery [3]: 7.4 ngequiv/g | Radiolabel recovery [4]: 130 ngequiv/g | Radiolabel recovery (Liver [5]): 60 ngequiv/g | Radiolabel recovery (Pancreas [6]): 25.4 ngequiv/g | Radiolabel recovery (Harderian gland [7]): 88 ngequiv/g | Radiolabel recovery [8]: 64 ngequiv/g | Radiolabel recovery (Liver [9]): 93 ngequiv/g | Radiolabel recovery [10]: 7.2 ngequiv/g | Radiolabel recovery (Zone of skin [11]): 53.9 ngequiv/g | Radiolabel recovery (Stomach [12]): 5.1 ngequiv/g | Radiolabel recovery (Liver [13]): 276 ngequiv/g | Radiolabel recovery [14]: 32.2 ngequiv/g | Radiolabel recovery (Large intestine): 65.1 ngequiv/g | Radiolabel recovery (Small intestine [15]): 36 ngequiv/g | Radiolabel recovery (Pancreas [16]): 82 ngequiv/g | Radiolabel recovery (Plasma [17]): 14.5 ngequiv/ml | Radiolabel recovery (Liver [18]): 2.66 ngequiv/g | Radiolabel recovery [19]: 118 ngequiv/g | Radiolabel recovery [20]: 136 ngequiv/g | Radiolabel recovery [21]: 11.2 ngequiv/g | Radiolabel recovery (Kidney [22]): 29.7 ngequiv/g | Radiolabel recovery (Zone of skin [23]): 60.3 ngequiv/g | Radiolabel recovery (Stomach [24]): 118 ngequiv/g | Radiolabel recovery [25]: 11.7 ngequiv/g | Radiolabel recovery (Lung): 3 ngequiv/g | Radiolabel recovery (Spleen): 70.6 ngequiv/g | Drug metabolism (Plasma [26]): metabolite_detected | Radiolabel recovery (Kidney [27]): 173 ngequiv/g | Radiolabel recovery (Small intestine [28]): 5.5 ngequiv/g | Radiolabel recovery (Cerebellum): 0.6 ngequiv/g | Radiolabel recovery (Harderian gland [29]): 5.1 ngequiv/g | Radiolabel recovery (Thymus): 23.2 ngequiv/g | Radiolabel recovery [30]: 8.58 ngequiv/g | Radiolabel recovery (Kidney [31]): 4.9 ngequiv/g
Compound: C[C@H]1O[C@@H](O[C@H]2[C@H](O)[C@@H](O)[C@@H](O[14C@H]3[14C@H](O)[14CH2]N[14C@@H]3[14CH2]O)O[C@@H]2CO)[C@H](O)[C@@H](O)[C@@H]1O
